The IC50 is the midpoint of a concentration-inhibition curve.

The test system of data set [1] is Trypanosoma cruzi. The data set can be described thus: Antitrypanosomal activity against epimastigotes of Trypanosoma cruzi Y assessed as parasite growth inhibition after 5 days by spectrophotometric analysis. Conditions: for IC50: Trypanosoma cruzi, Y, 120 h. The class given is functional, organism-based. In a few lines:
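Stationary-phase epimastigotes (10-day culture, 28 °C) diluted in LIT medium with 10% fetal calf serum to 2.0 x 10^6 parasites/mL. Compounds dissolved in DMSO (final ≤1.0%), 0.25–180.0 µM, incubated 28 °C for 5 days. Growth read at A580 versus day 0 and untreated controls as percent growth inhibition. Triplicates; IC50 by sigmoid dose–response fit, at least five concentrations.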

Data set [2] can be described thus: Selectivity index, ratio of IC50 for human FN1 fibroblasts to IC50 for epimastigotes of Trypanosoma cruzi Y. In outline: (§1)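 Selectivity index taken as IC50 in the mammalian cell line (J774 or FN1) divided by IC50 against Y-strain epimastigotes.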
The nature of data set [3]: Cytotoxicity against human FN1 fibroblasts after 24 hrs by MTT assay. In outline:
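Human FN1 fibroblasts kept in RPMI 1640 with 10% FBS at 37 °C, 5% CO2. Plated in triplicate at 1 x 10^4 cells/well, incubated overnight, then treated 24 h with 12.5–200 µM. MTT at 5 mg/mL for 2 h, formazan dissolved in 0.1 N HCl in isopropanol, absorbance at 540 nm, IC50 determined.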

The subject of another data set is J774. Description: Cytotoxicity against mouse J774 cells after 48 hrs by MTT assay. In kind it is cell-based. Conditions: J774, 48 h. In outline: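 J774 murine macrophages in RPMI 1640 with 10% FBS, 37 °C, 5% CO2. Seeded at 1.0 x 10^4 cells/well in RPMI 1640 with 5% heat-inactivated fetal calf serum, attached 24 h. Exposed 48 h to 0.8–400.0 µM. MTT at 0.4 mg/mL final for 3 h at 37 °C, formazan in DMSO, A595. IC50 is the mean of six experiments, sigmoid fit, at least five concentrations.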
For orientation: Formazan colour is commonly taken as a measure of viable cells.

Data set [4] is described as follows: Selectivity index, ratio of IC50 for mouse J774 cells to IC50 for epimastigotes of Trypanosoma cruzi Y. In kind it is toxicity, cell-based. Conditions: read-out: Ratio IC50. In a few lines: as §1
Data set [5] concerns Trypanosoma cruzi. The data set can be described thus: Ratio of nifurtimox IC50 to compound IC50 for epimastigotes of Trypanosoma cruzi Y. The class given is functional.

In the case of `CC(=O)N1N=C(c2ccc(Br)cc2)OC1c1ccc([N+](=O)[O-])o1` (centres undefined), in the data set on Trypanosoma cruzi [1], the “log(1/C)” value was determined as 5.01 and the IC50 amounted to 9.59 µM.
As to `CC(=O)N1N=C(c2ccc(I)cc2)OC1c1ccc([N+](=O)[O-])o1` (centres undefined), in the data set on Trypanosoma cruzi [1], the “log(1/C)” value is given as 4.93 and the IC50 is 11.5 µM.
With `N#Cc1ccc(C(=O)N/N=C/c2ccc([N+](=O)[O-])o2)cc1`, in the data set on Trypanosoma cruzi [1], the “log(1/C)” value is listed as 4.9 and the half-inhibitory concentration (IC50) was 12.5 µM.
Turning to `CCCCc1ccc(C(=O)N/N=C/c2ccc([N+](=O)[O-])o2)cc1`, the “log(1/C)” value with Trypanosoma cruzi [1] came to 5.98. The IC50 is 1.05 µM with Trypanosoma cruzi [1], 98 µM in data set [3] and 28.1 µM in the data set with J774. Also, the “Ratio IC50” value is recorded as 93.33 in data set [2] and 3 with Trypanosoma cruzi [5]. Moreover, in data set [4], the selectivity ratio was 26.7.
Regarding `O=C(N/N=C/c1ccc([N+](=O)[O-])o1)c1ccc(Br)cc1`, in the data set on Trypanosoma cruzi [1], the “log(1/C)” value is 5.42 and the concentration for half-maximal inhibition (IC50) was determined as 3.74 µM.
`O=C(N/N=C/c1ccc([N+](=O)[O-])o1)c1ccc(I)cc1`: in the data set on Trypanosoma cruzi [1], the “log(1/C)” value was determined as 5.49 and the IC50 was 3.21 µM.
For `CC(=O)N1N=C(c2ccccc2)OC1c1ccc([N+](=O)[O-])o1` (centres undefined) the same measures were 4.99 and 10.2 µM.
For `CC(=O)N1N=C(c2ccc(C)cc2)OC1c1ccc([N+](=O)[O-])o1` (centres undefined) the same measures were 5.01 and 9.84 µM.
With `CC(=O)N1N=C(c2ccc(C#N)cc2)OC1c1ccc([N+](=O)[O-])o1` (centres undefined), in the data set on Trypanosoma cruzi [1], the “log(1/C)” value came out at 4.87 and the IC50 came to 13.4 µM.
Turning to `COc1ccc(C2=NN(C(C)=O)C(c3ccc([N+](=O)[O-])o3)O2)cc1` (centres undefined), in the data set on Trypanosoma cruzi [1], the “log(1/C)” value came out at 5.03 and the 50% inhibitory concentration (IC50) was determined as 9.26 µM.
Consider `CC(=O)N1N=C(c2ccc(Cl)cc2)OC1c1ccc([N+](=O)[O-])o1` (centres undefined), for which, in the data set on Trypanosoma cruzi [1], the “log(1/C)” value came out at 4.94. For the same molecule, the IC50 with Trypanosoma cruzi [1] was 11.5 µM; in data set [3] it was above 200 µM; with J774 it was above 400 µM. The “Ratio IC50” value in data set [2] is reported as above 17. In addition, the selectivity ratio in data set [4] is above 34.
As for `CC(=O)N1N=C(c2ccc([N+](=O)[O-])cc2)OC1c1ccc([N+](=O)[O-])o1` (centres undefined), in the data set on Trypanosoma cruzi [1], the “log(1/C)” value came to 4.85. The 50% inhibitory concentration (IC50) in the data set on Trypanosoma cruzi [1] is 13.9 µM; in data set [3], above 200 µM; with J774, 114 µM. The “Ratio IC50” value in data set [2] is listed as above 14. The selectivity ratio in data set [4] turned out to be 8.21.
As to `CCCCc1ccc(C2=NN(C(C)=O)C(c3ccc([N+](=O)[O-])o3)O2)cc1` (centres undefined), the “log(1/C)” value with Trypanosoma cruzi [1] came out at 5.08. Besides, the IC50 in the data set on Trypanosoma cruzi [1] is 8.27 µM; in data set [3], 186 µM; in the data set with J774, above 400 µM. Also, in data set [2], the “Ratio IC50” value was 22.49. Also, in data set [4], the selectivity ratio was above 48.
In the case of `CC(=O)N1N=C(c2ccc(C(F)(F)F)cc2)OC1c1ccc([N+](=O)[O-])o1` (centres undefined), in the data set with Trypanosoma cruzi [1], the “log(1/C)” value is listed as 4.95 and the IC50 was 11.1 µM.
With `O=C(N/N=C/c1ccc([N+](=O)[O-])o1)c1ccccc1`, in the data set with Trypanosoma cruzi [1], the “log(1/C)” value was determined as 5.35 and the IC50 was 4.44 µM.
`O=C(N/N=C/c1ccc([N+](=O)[O-])o1)c1ccc(Cl)cc1`: the “log(1/C)” value with Trypanosoma cruzi [1] was 5.39. In addition, the IC50 was 4.03 µM in the data set with Trypanosoma cruzi [1], above 200 µM in data set [3] and 57.1 µM with J774. The “Ratio IC50” value in data set [2] is recorded as above 49.63. Moreover, the selectivity ratio in data set [4] was 14.2.
Take `COc1ccc(C(=O)N/N=C/c2ccc([N+](=O)[O-])o2)cc1`: in the data set on Trypanosoma cruzi [1], the “log(1/C)” value worked out at 5.4 and the half-maximal inhibitory concentration (IC50) was determined as 3.94 µM.
`O=C(N/N=C/c1ccc([N+](=O)[O-])o1)c1ccc([N+](=O)[O-])cc1`: the “log(1/C)” value in the data set on Trypanosoma cruzi [1] is reported as 5.02. Besides, the IC50 stood at 9.45 µM with Trypanosoma cruzi [1], 178 µM in data set [3] and 79.1 µM in the data set on J774. Also, in data set [2], the “Ratio IC50” value is 18.83. Besides, the selectivity ratio in data set [4] came to 8.37.
With `Cc1ccc(C(=O)N/N=C/c2ccc([N+](=O)[O-])o2)cc1`, in the data set with Trypanosoma cruzi [1], the “log(1/C)” value came out at 5.43 and the IC50 was 3.71 µM.
Take `O=C(N/N=C/c1ccc([N+](=O)[O-])o1)c1ccc(C(F)(F)F)cc1`: in the data set on Trypanosoma cruzi [1], the “log(1/C)” value was found to be 5.35 and the IC50 is 4.42 µM.
`O=C(Cn1ccnc1[N+](=O)[O-])NCc1ccccc1` [BENZNIDAZOLE]: the IC50 is 22.7 µM with Trypanosoma cruzi [1], above 200 µM in data set [3] and above 400 µM with J774. The “Ratio IC50” value in data set [2] is reported as above 9. For the same molecule, the selectivity ratio in data set [4] is above 18.
On to `CC1CS(=O)(=O)CCN1/N=C/c1ccc([N+](=O)[O-])o1` (centres undefined) [NIFURTIMOX], for which, in data set [2], the “Ratio IC50” value is above 53. Further, the values for the 50% inhibitory concentration (IC50) (in data set [3]; in the data set on J774) were above 200 µM and 280 µM, respectively. In data set [4], the selectivity ratio turned out to be 74.2.

Source of the values: ChEMBL document CHEMBL2413043, “5-Nitro-2-furfuriliden derivatives as potential anti-Trypanosoma cruzi agents: design, synthesis, bioactivity evaluation, cytotoxicity and exploratory data analysis” (Bioorg Med Chem, 2013).
